The source of these data is ChEMBL document CHEMBL3875171, “[1,2]Oxazolo[5,4-e]isoindoles as promising tubulin polymerization inhibitors” (Eur J Med Chem, 2016).

As a reminder, the IC50 is the concentration that gives 50% inhibition.

Data set [1] in a line: Cytotoxicity against human JR8 cells assessed as growth inhibition after 72 hrs by MTS assay. It is filed as functional, cell-based. The following applies: JR8, 72 h. The procedure, abridged: (§1)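 Log-phase cells seeded at 4500 cells/50 µL and grown 24 h, then exposed 72 h to 0.01-100 µM compound; vehicle controls 0.01% DMSO. MTS read-out at 490 nm, expressed as % of DMSO-treated cells. Eight replicates per condition, at least three independent repeats; IC50 read graphically from dose-response curves.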

A short description of data set [2]: Cytotoxicity against human M14 cells assessed as growth inhibition after 72 hrs by MTS assay. Type of data set: functional, cell-based. The following applies: M14, 72 h. In short, it runs like this:
as §1
(Formazan colour is commonly taken as a measure of viable cells.)

Data set [3] is described as follows: Cytotoxicity against human MCF7 cells assessed as growth inhibition after 72 hrs by MTS assay. The following applies: MCF7, 72 h. Type of data set: functional, cell-based. The procedure, abridged:
as §1

Data set [4] in a line: Cytotoxicity against human MDA-MB-231 cells assessed as growth inhibition after 72 hrs by MTS assay. The following applies: MDA-MB-231, 72 h. Type of data set: functional, cell-based. The procedure, abridged:
as §1

Data set [5] is described as follows: Cytotoxicity against human PC3 cells assessed as growth inhibition after 72 hrs by MTS assay. The following applies: PC-3, 72 h. Type of data set: functional, cell-based. The procedure, abridged: as §1
Data set [6] in a line: Cytotoxicity against human DU145 cells assessed as growth inhibition after 72 hrs by MTS assay. Type of data set: functional, cell-based. Conditions: DU-145, 72 h. The procedure, abridged: as §1
Data set [7] is described as follows: Cytotoxicity against human STO cells assessed as growth inhibition after 72 hrs by MTS assay. Type of data set: functional, cell-based. In short, it runs like this:
as §1

A short description of data set [8]: Cytotoxicity against human MP8 cells assessed as growth inhibition after 72 hrs by MTS assay. It is filed as functional, cell-based. The following applies: MP8, 72 h. In short, it runs like this:
as §1

A short description of data set [9]: Cytotoxicity against human WI38 cells assessed as growth inhibition after 72 hrs by MTS assay. It is filed as toxicity, cell-based, WI-38. The procedure, abridged:
as §1

Data set [10] in a line: Cytotoxicity against human MCF10A cells assessed as growth inhibition after 72 hrs by MTS assay. It is filed as toxicity, cell-based, MCF-10A. In short, it runs like this: as §1

Bounds are passed on as bounds.

Turning to `COc1ccc(Cn2cc3c(c2)-c2oncc2CC3)cc1OC`, the IC50 in data set [1] amounted to 0.85 µM; in data set [2], 0.96 µM; in data set [3], 1.03 µM; in [4], 0.88 µM; in data set [5] it was 0.79 µM; in data set [6] it was 0.87 µM. Further, the concentration for half-maximal inhibition (IC50) stood at 0.64 µM in data set [7] and 0.51 µM in data set [8]. The IC50 at 72 h in [9] and in data set [10] was over 100 µM throughout.

Regarding `COc1cc(Cn2cc3c(c2)-c2oncc2CC3)cc(OC)c1OC`, the IC50 in [1] turned out to be 0.63 µM; in data set [2], 0.89 µM; in [3] it was 0.92 µM; in data set [4], 0.75 µM; in data set [5], 0.87 µM; in data set [6], 0.99 µM. The IC50 in data set [7] came out at 0.62 µM; in data set [8] it was 0.73 µM. The concentration for half-maximal inhibition (IC50) at 72 h in data set [9] and in data set [10] was over 100 µM in each case.

Turning to `CCOC(=O)c1c2c(c(C)n1Cc1ccc(OC)cc1)-c1oncc1CC2`, the IC50 in data set [1], in data set [2], in data set [3], in data set [4], in data set [5] and in data set [6] was over 100 µM in each case. Moreover, the 50% inhibitory concentration (IC50) in data set [7] and in [8] was over 100 µM throughout.

As for `Cc1ccc(Cn2cc3c(c2)-c2oncc2CC3)cc1`, the IC50 in [1], in [2], in data set [3], in data set [4], in data set [5] and in data set [6] was over 100 µM each time. Also, the 50% inhibitory concentration (IC50) in data set [7] and in data set [8] was over 100 µM throughout.

Consider `Cc1c2c(cn1C)CCc1cnoc1-2`, for which the half-maximal inhibitory concentration (IC50) in data set [1], in [2], in [3], in [4], in data set [5] and in data set [6] was over 100 µM throughout. The half-maximal inhibitory concentration (IC50) in [7] and in [8] was over 100 µM each time.

Regarding `c1ccc(Cn2cc3c(c2)-c2oncc2CC3)cc1`, the concentration for half-maximal inhibition (IC50) in data set [1] was 5.14 µM; in [2], 6.88 µM; in data set [3] it was 11.3 µM; in [4], 19.6 µM; in data set [5], 13.5 µM; in data set [6], 15.2 µM. Also, the IC50 in [7] worked out at 0.79 µM; in data set [8], 0.69 µM. The IC50 at 72 h in data set [9] and in [10] was over 100 µM throughout.

Take `COc1ccccc1Cn1cc2c(c1)-c1oncc1CC2`: the IC50 is 16.2 µM in data set [1]; 20.5 µM in data set [2]; 19.4 µM in [3]; 14.4 µM in [4]; 18.6 µM in [5]; 17.5 µM in data set [6]. Further, the concentration for half-maximal inhibition (IC50) was 0.79 µM in data set [7] and 1.52 µM in data set [8]. Also, the IC50 at 72 h in data set [9] and in data set [10] was over 100 µM in each case.

On to `CCOC(=O)c1c2c(c(C)n1C)-c1oncc1CC2`, for which the IC50 in data set [1], in data set [2], in data set [3], in data set [4], in data set [5] and in data set [6] was over 100 µM each time. The half-inhibitory concentration (IC50) in data set [7] and in data set [8] was over 100 µM throughout.

With `COc1ccc(OC)c(Cn2cc3c(c2)-c2oncc2CC3)c1`, the half-maximal inhibitory concentration (IC50) in data set [1] turned out to be 19.2 µM; in data set [2] it was 16.8 µM; in data set [3], 15.2 µM; in [4] it was 19.6 µM; in data set [5], 23.7 µM; in data set [6] it was 19.5 µM. For the same compound, the IC50 in data set [7] and in data set [8] was over 100 µM each time. Further, the half-maximal inhibitory concentration (IC50) at 72 h in data set [9] and in data set [10] was over 100 µM in each case.

As to `c1ccc(-n2cc3c(c2)-c2oncc2CC3)cc1`, the IC50 in [1] is 59.6 µM; in data set [2], 63.4 µM; in data set [3], 81.2 µM; in data set [4], 68.4 µM; in data set [5] it was 70.5 µM; in data set [6], 76.4 µM. The IC50 came out at 29.5 µM in data set [7] and 25.3 µM in [8].

`COc1cccc(Cn2cc3c(c2)-c2oncc2CC3)c1`: the IC50 in data set [1] stood at 0.96 µM; in data set [2] it was 1.02 µM; in data set [3], 1.17 µM; in [4], 0.85 µM; in data set [5] it was 0.96 µM; in [6], 1.37 µM. Moreover, the 50% inhibitory concentration (IC50) worked out at 0.46 µM in data set [7] and 0.51 µM in data set [8]. Besides, the IC50 at 72 h in data set [9] and in [10] was over 100 µM in each case.

For `COc1ccc(Cn2cc3c(c2)-c2oncc2CC3)cc1`, the half-inhibitory concentration (IC50) came out at 9.15 µM in [1]; 12.5 µM in data set [2]; 7.89 µM in data set [3]; 15.6 µM in data set [4]; 18.6 µM in data set [5]; 15.2 µM in data set [6]. For the same compound, the 50% inhibitory concentration (IC50) in [7] and in [8] was over 100 µM each time. The IC50 at 72 h in [9] and in data set [10] was over 100 µM in each case.

On to `Cc1c2c(cn1Cc1ccccc1)CCc1cnoc1-2`, for which the IC50 in [1], in data set [2], in data set [3], in [4], in data set [5] and in [6] was over 100 µM in each case. Besides, the IC50 in data set [7] and in data set [8] was over 100 µM throughout.

Consider `Cn1cc2c(c1)-c1oncc1CC2`, for which the half-inhibitory concentration (IC50) came to 58.4 µM in [1]; 65.8 µM in [2]; 86.6 µM in data set [3]; 55.4 µM in [4]; 77.1 µM in data set [5]; 69.3 µM in [6]. Moreover, the IC50 stood at 28.1 µM in data set [7] and 26.7 µM in [8].

Turning to `CCOC(=O)c1c2c(c(C)n1Cc1ccccc1)-c1oncc1CC2`, the IC50 in data set [1], in [2], in data set [3], in data set [4], in [5] and in data set [6] was over 100 µM each time. Moreover, the IC50 in [7] and in data set [8] was over 100 µM throughout.

Consider `COc1ccc(-n2cc3c(c2)-c2oncc2CC3)cc1`, for which the IC50 in data set [1] was found to be 61.6 µM; in data set [2] it was 58.5 µM; in [3], 79.6 µM; in data set [4] it was 57.5 µM; in [5], 79.9 µM; in data set [6] it was 81.1 µM. Also, the IC50 in [7] is 25.5 µM; in [8], 21.2 µM.

Regarding `COc1cccc(Cn2cc3c(c2)-c2oncc2CC3)c1OC`, the concentration for half-maximal inhibition (IC50) in [1], in [2], in data set [3], in [4], in data set [5] and in [6] was over 100 µM throughout. Further, the IC50 in [7] and in [8] was over 100 µM each time.
